ChEMBL document CHEMBL5321203, “8-Amide and 8-carbamate substitution patterns as modulators of 7-hydroxy-4-methylcoumarin's antidepressant profile: Synthesis, biological evaluation and docking studies” (Eur J Med Chem, 2023)
Calls of active or inactive are those of the source. The calls are words filed in the database; no cut-off is given here.

Legend:
[1] = biological target: T1, Amine oxidase [flavin-containing] B (Homo sapiens, UniProt P27338); test: Inhibition of recombinant human MAO-B expressed in baculovirus infected BTITN-5B1-4 insect cells using p-tyramine as substrate at 100 uM incubated for 10 mins followed by substrate addition measured after 15 mins by Amplex Red assay; conditions: bti-tn-5b1-4, 25 min
T1 sequence (P27338 whole entry): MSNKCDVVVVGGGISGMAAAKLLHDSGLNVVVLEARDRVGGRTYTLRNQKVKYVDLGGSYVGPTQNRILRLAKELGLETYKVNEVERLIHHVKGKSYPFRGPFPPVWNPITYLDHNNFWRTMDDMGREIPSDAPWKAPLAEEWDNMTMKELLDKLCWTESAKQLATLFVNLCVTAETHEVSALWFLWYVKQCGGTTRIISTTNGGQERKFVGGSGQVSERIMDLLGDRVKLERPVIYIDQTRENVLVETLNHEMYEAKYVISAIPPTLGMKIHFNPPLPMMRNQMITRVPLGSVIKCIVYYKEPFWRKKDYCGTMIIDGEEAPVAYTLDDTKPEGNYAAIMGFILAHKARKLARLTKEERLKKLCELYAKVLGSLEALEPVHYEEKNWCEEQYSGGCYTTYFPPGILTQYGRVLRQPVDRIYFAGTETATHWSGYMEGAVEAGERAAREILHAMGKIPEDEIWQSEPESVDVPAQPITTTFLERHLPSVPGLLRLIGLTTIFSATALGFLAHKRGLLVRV

[2] = biological target: T2, Amine oxidase [flavin-containing] A (Homo sapiens, UniProt P21397); test: Inhibition of recombinant human MAO-A expressed in baculovirus infected BTITN-5B1-4 insect cells using p-tyramine as substrate at 100 uM incubated for 10 mins followed by substrate addition measured after 15 mins by Amplex Red assay; conditions: bti-tn-5b1-4, 25 min
T2 sequence (P21397 whole entry): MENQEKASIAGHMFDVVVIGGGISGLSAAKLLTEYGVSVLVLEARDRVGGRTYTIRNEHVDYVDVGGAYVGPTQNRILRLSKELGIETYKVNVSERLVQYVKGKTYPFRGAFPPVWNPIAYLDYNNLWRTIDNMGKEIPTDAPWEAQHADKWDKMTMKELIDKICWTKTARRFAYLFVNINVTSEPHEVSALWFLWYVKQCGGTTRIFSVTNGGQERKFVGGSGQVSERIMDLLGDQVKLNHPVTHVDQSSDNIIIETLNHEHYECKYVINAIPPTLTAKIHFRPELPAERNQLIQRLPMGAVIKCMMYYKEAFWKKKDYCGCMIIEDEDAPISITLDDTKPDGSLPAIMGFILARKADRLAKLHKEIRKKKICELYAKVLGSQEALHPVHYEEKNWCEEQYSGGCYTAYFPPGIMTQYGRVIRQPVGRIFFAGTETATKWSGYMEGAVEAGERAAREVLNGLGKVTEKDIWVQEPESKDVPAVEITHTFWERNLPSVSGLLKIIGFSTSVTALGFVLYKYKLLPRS
Method in brief: (§1)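 Microsomal hMAO-A from baculovirus-infected BTI-TN 5B1-4 cells, 1.1 μg protein, in 0.05 M sodium phosphate pH 7.4, preincubated with compound 10 min at 37 °C. Started with 200 μM Amplex Red, 1 U/mL HRP and 1 mM p-tyramine (final). Resorufin fluorescence (ex 545/em 590 nm) read over 15 min at 37 °C; background without enzyme subtracted; vehicle controls run.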

[3] = biological target: T2, Amine oxidase [flavin-containing] A; test: Inhibition of recombinant human MAO-A expressed in baculovirus infected BTITN-5B1-4 insect cells using p-tyramine as substrate incubated for 10 mins followed by substrate addition measured after 15 mins by Amplex Red assay; design: species or system BTI-TN-5B1-4
[4] = biological target: T1, Amine oxidase [flavin-containing] B; test: Inhibition of recombinant human MAO-B expressed in baculovirus infected BTITN-5B1-4 insect cells using p-tyramine as substrate incubated for 10 mins followed by substrate addition measured after 15 mins by Amplex Red assay; design: species or system BTI-TN-5B1-4
[5] = biological target: T1, Amine oxidase [flavin-containing] B; test: Inhibition of recombinant human MAO-B expressed in baculovirus infected BTITN-5B1-4 insect cells using p-tyramine as substrate at 100 uM incubated for 10 mins followed by substrate addition measured after 15 mins by Amplex Red assay relative to control; conditions: BTI-TN-5B1-4, human, 25 min
[6] = Permeability coefficient of compound incubated for 120 mins by UV-Vis spectroscopy based PAMPA-BBB assay
[7] = Chemical stability of compound in NaH2PO4/NaHPO4 at pH 7.4 assessed as compound remaining at 10 uM incubated overnight by UPLC-MS/MS analysis; type: physicochemical; conditions: NaH2PO4/NaHPO4 buffer, read-out: Stability
Method in brief: (§2)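 Overnight incubation at room temperature, 10 μM final. Buffers: pH 3.5 CH₃COONa/CH₃COOH 0.1 M; pH 7.4 NaH₂PO₄/NaHPO₄ 10 mM; pH 10.4 NaHCO₃/Na₂CO₃ 0.5 M. Aliquots taken at t = 0 and after incubation, analysed by UPLC-MS/MS; expressed as % remaining.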

[8] = Metabolic stability in mouse liver microsomes assessed as compound remaining at 1 uM measured upto 60 mins by UPLC-MS/MS analysis; type: ADME, Microsome; conditions: read-out: Stability
[9] = Metabolic stability in mouse liver microsomes assessed as intrinsic clearance at 1 uM measured upto 60 mins by UPLC-MS/MS analysis; type: ADME, Microsome; conditions: read-out: CLH
[10] = Metabolic stability in mouse liver microsomes assessed as half life at 1 uM measured upto 60 mins by UPLC-MS/MS analysis; type: ADME, Microsome
[11] = Chemical stability of compound in CH3COONa/CH3COOH at pH 3.5 assessed as compound remaining at 10 uM incubated overnight by UPLC-MS/MS analysis; type: physicochemical; conditions: CH3COONa/CH3COOH buffer, read-out: Stability; method in brief: as §2
[12] = Chemical stability of compound in NaHCO3/Na2CO3 at pH 10.4 assessed as compound remaining at 10 uM incubated overnight by UPLC-MS/MS analysis; type: physicochemical; conditions: NaHCO3/Na2CO3 buffer, read-out: Stability; method in brief: as §2
[13] = Metabolic stability in human liver microsomes assessed as intrinsic clearance at 1 uM measured upto 60 mins by UPLC-MS/MS analysis; type: ADME, Microsome; conditions: read-out: CLH
[14] = Metabolic stability in human liver microsomes assessed as compound remaining at 1 uM measured upto 60 mins by UPLC-MS/MS analysis; type: ADME, Microsome; conditions: read-out: Stability
[15] = Metabolic stability in human liver microsomes assessed as half life at 1 uM measured upto 60 mins by UPLC-MS/MS analysis; type: ADME, Microsome
[16] = biological target: T2, Amine oxidase [flavin-containing] A; test: Inhibition of recombinant human MAO-A expressed in baculovirus infected BTITN-5B1-4 insect cells using p-tyramine as substrate at 100 uM incubated for 10 mins followed by substrate addition measured after 15 mins by Amplex Red assay relative to control; conditions: BTI-TN-5B1-4, human, 25 min; method in brief: as §1
[17] = tested on: SH-SY5Y; test: Neurotoxicity against human SH-SY5Y cells assessed as reduction in cell viability at 100 uM incubated for 24 hrs by MTT assay; type: functional, cell-based
Method in brief: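 SH-SY5Y cells in Ham's F12/EMEM 1:1 with 15% FBS, seeded at 2×10^5 cells/mL and grown 24 h. Treated with 100 μM compound (1% DMSO) for 24 h, then MTT for 2 h; formazan dissolved in DMSO and absorbance read at 540 nm. Viability as % of vehicle control; at least 3 experiments, ANOVA with Bonferroni test.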

Cc1cc(=O)oc2c(NC(=O)OCC(C)C)c(O)ccc12
inhibition (INH) [1]: Not Active
inhibition (INH) [2]: Not Active

C=CC(=O)Nc1c(O)ccc2c(C)cc(=O)oc12
IC50 [3]: 38.1 µM
IC50 [4]: 16.3 µM

Cc1cc(=O)oc2c(NC(=O)CCl)c(O)ccc12
IC50 [4]: 85.9 µM
inhibition (INH) [2]: Not Active

O=C(NCCN1CCOCC1)c1ccc(Cl)cc1 [MOCLOBEMIDE]
inhibition at 100 µM [5]: 50%

CCC(=O)Nc1c(O)ccc2c(C)cc(=O)oc12
IC50 [4]: 52.7 µM
inhibition (INH) [1]: Not Active
inhibition (INH) [2]: Not Active

Cc1cc(=O)oc2c(NC(=O)OCc3ccccc3)c(O)ccc12
IC50 [3]: 17.2 µM

CCOC(=O)Nc1c(O)ccc2c(C)cc(=O)oc12
Papp at 2 h [6]: 4.9 ×10⁻⁶ cm/s
inhibition (INH) [1]: Not Active

Cc1cc(=O)oc2c(NC(=O)OC(C)C)c(O)ccc12
IC50 [3]: 1.88 µM

Cc1cc(=O)oc2c(NC(=O)CC(C)(C)C)c(O)ccc12
IC50 [4]: 7.35 µM
inhibition (INH) [2]: Not Active

Cc1cc(=O)oc2c(NC(=O)/C=C/c3ccccc3)c(O)ccc12
IC50 [3]: 0.022 µM

Cc1cc(=O)oc2c(NC(=O)OCCl)c(O)ccc12
IC50 [3]: 9.19 µM

Cc1cc(=O)oc2c(NC(=O)C(C)C)c(O)ccc12
IC50 [4]: 31 µM
inhibition (INH) [1]: Not Active
inhibition (INH) [2]: Not Active

COc1cc(C(=O)Nc2c(O)ccc3c(C)cc(=O)oc23)cc(OC)c1OC
IC50 [4]: 68.3 µM
inhibition at 100 µM [5]: 50%
inhibition (INH) [2]: Not Active

Cc1ccc(C(=O)Nc2c(O)ccc3c(C)cc(=O)oc23)cc1
remaining at 10 µM [7]: 113%
Papp at 2 h [6]: 8.6 ×10⁻⁶ cm/s
remaining at 1 h, 1 µM [8]: 8.3%
microsomal CLint at 1 µM [9]: 131 µL/min/mg
half-life at 1 µM [10]: 17.1 min
remaining at 10 µM [11]: 98%
remaining at 10 µM [12]: 118%
microsomal CLint at 1 µM [13]: 196 µL/min/mg
remaining at 1 h, 1 µM [14]: 0.5%
half-life at 1 µM [15]: 6.84 min

Cc1cc(=O)oc2c(NC(=O)c3ccco3)c(O)ccc12
inhibition at 100 µM [16]: 50%
IC50 [4]: 17.3 µM

Cc1cc(=O)oc2c(NC(=O)Oc3ccccc3)c(O)ccc12
Activity [17]: Active
inhibition (INH) [2]: Not Active

COC(=O)Nc1c(O)ccc2c(C)cc(=O)oc12
inhibition at 100 µM [5]: 50%
inhibition (INH) [2]: Not Active
